Values joined by “and” are separate entries in the source; they are usually repeats but may differ in a detail not shown here. Equal entries are not always repeated.
System: Fibroblast
Experiment: Multiplex assay against human fibroblast
Format: toxicity, cell-based
In short: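 Phenotypes for tubulin, mitochondrial mass and membrane permeability are expressed as per cents of healthy-nucleus cells. Cells were stained live at seeding with Hoechst33342, BioTracker Green Microtubule Cytoskeleton Dye, MitoTracker Red and Annexin V Alexa Fluor 680, then imaged after compound addition on a CQ1 microscope at 37°C and 5% CO2. Machine-learning gating in CellPathfinder separated Hoechst high-intensity objects from normal cells, divided normal cells by nuclear state (healthy, pyknosed, fragmented) and divided pyknosed cells into mitotic or apoptotic.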

[1] = 12 h, 1 µM, compound concentration 1 uM, replicate 1
[2] = 12 h, 1 µM, compound concentration 1 uM, replicate 2
[3] = 12 h, 10 µM, compound concentration 10 uM, replicate 1
[4] = 12 h, 10 µM, compound concentration 10 uM, replicate 2
[5] = 24 h, 1 µM, compound concentration 1 uM, replicate 1
[6] = 24 h, 1 µM, compound concentration 1 uM, replicate 2
[7] = 24 h, 10 µM, compound concentration 10 uM, replicate 1
[8] = 24 h, 10 µM, compound concentration 10 uM, replicate 2
[9] = 48 h, 1 µM, compound concentration 1 uM, replicate 1
[10] = 48 h, 1 µM, compound concentration 1 uM, replicate 2
[11] = 48 h, 10 µM, compound concentration 10 uM, replicate 1
[12] = 48 h, 10 µM, compound concentration 10 uM, replicate 2

CCC1=C[C@@H]2C[N@](C1)Cc1c([nH]c3ccccc13)[C@@](C(=O)OC)(c1cc3c(cc1OC)N(C)[C@H]1[C@@](O)(C(=O)OC)[C@H](OC(C)=O)[C@]4(CC)C=CCN5CC[C@]31[C@@H]54)C2.O=C(O)C(O)C(O)C(=O)O.O=C(O)C(O)C(O)C(=O)O [VINORELBINE TARTRATE]
Population Apoptotic (%) [1]: 63% and 65% | Population Fragmented Nuclei (%) [1]: 27% and 51% | Population Healthy Nuclei (%) [1]: 48% and 34% | Population Hoechst High Intensity Objects (%) [1]: 16% and 26% | Population Mitochondria Different-Phenotype (%) [1]: 14% and 9% | Population Mitotic Cells (%) [1]: 36% and 34% | Population Normal (%) [1]: 83% and 73% | Population Pyknosed Nuclei (%) [1]: 23% and 14% | Population Tubulin-Different-Phenotype (%) [1]: 8% and 4% | Total Cell Count [1]: 151 and 452 | Population Apoptotic (%) [2]: 100% and 80% | Population Fragmented Nuclei (%) [2]: 79% and 75% | Population Healthy Nuclei (%) [2]: 18% and 15% | Population Hoechst High Intensity Objects (%) [2]: 44% and 38% | Population Membrane Permeable-Phenotype (%) [2]: 22% and 0% | Population Mitochondria Different-Phenotype (%) [2]: 0% | Population Mitotic Cells (%) [2]: 0% and 20% | Population Normal (%) [2]: 55% and 61% | Total Cell Count [2]: 86 and 94 | Population Apoptotic (%) [3]: 67% and 68% | Population Fragmented Nuclei (%) [3]: 46% and 27% | Population Healthy Nuclei (%) [3]: 39% and 50% | Population Hoechst High Intensity Objects (%) [3]: 18% | Population Membrane Permeable-Phenotype (%) [3]: 6% and 4% | Population Mitochondria Different-Phenotype (%) [3]: 13% and 6% | Population Mitotic Cells (%) [3]: 32% and 31% | Population Normal (%) [3]: 81% | Population Pyknosed Nuclei (%) [3]: 13% and 22% | Population Tubulin-Different-Phenotype (%) [3]: 3% | Total Cell Count [3]: 353 and 227 | Population Apoptotic (%) [4]: 50% and 60% | Population Fragmented Nuclei (%) [4]: 59% and 69% | Population Healthy Nuclei (%) [4]: 31% and 24% | Population Hoechst High Intensity Objects (%) [4]: 32% and 26% | Population Membrane Permeable-Phenotype (%) [4]: 17% and 0% | Population Mitochondria Different-Phenotype (%) [4]: 17% and 10% | Population Mitotic Cells (%) [4]: 50% and 40% | Population Normal (%) [4]: 67% and 73% | Population Pyknosed Nuclei (%) [4]: 8% and 6% | Population Tubulin-Different-Phenotype (%) [4]: 13% and 0% | Total Cell Count [4]: 107 and 111 | Population Apoptotic (%) [5]: 73% and 63% | Population Fragmented Nuclei (%) [5]: 54% and 33% | Population Healthy Nuclei (%) [5]: 31% and 50% | Population Hoechst High Intensity Objects (%) [5]: 25% and 18% | Population Mitochondria Different-Phenotype (%) [5]: 8% and 7% | Population Mitotic Cells (%) [5]: 26% and 36% | Population Normal (%) [5]: 74% and 81% | Population Pyknosed Nuclei (%) [5]: 13% and 16% | Population Tubulin-Different-Phenotype (%) [5]: 4% and 3% | Population Fragmented Nuclei (%) [6]: 76% and 77% | Population Healthy Nuclei (%) [6]: 20% and 15% | Population Hoechst High Intensity Objects (%) [6]: 44% and 34% | Population Mitochondria Different-Phenotype (%) [6]: 22% and 9% | Population Mitotic Cells (%) [6]: 100% and 40% | Population Normal (%) [6]: 55% and 65% | Population Pyknosed Nuclei (%) [6]: 2% and 6% | Population Tubulin-Different-Phenotype (%) [6]: 22% and 9% | Total Cell Count [6]: 77 and 110 | Population Apoptotic (%) [7]: 77% and 75% | Population Fragmented Nuclei (%) [7]: 48% and 27% | Population Healthy Nuclei (%) [7]: 35% and 54% | Population Hoechst High Intensity Objects (%) [7]: 26% and 19% | Population Membrane Permeable-Phenotype (%) [7]: 5% and 4% | Population Mitochondria Different-Phenotype (%) [7]: 9% and 2% | Population Mitotic Cells (%) [7]: 22% and 25% | Population Normal (%) [7]: 73% and 80% | Population Pyknosed Nuclei (%) [7]: 15% and 18% | Population Tubulin-Different-Phenotype (%) [7]: 3% and 1% | Total Cell Count [7]: 394 and 248 | Population Fragmented Nuclei (%) [8]: 60% and 80% | Population Healthy Nuclei (%) [8]: 31% and 17% | Population Hoechst High Intensity Objects (%) [8]: 37% and 27% | Population Membrane Permeable-Phenotype (%) [8]: 10% and 0% | Population Mitochondria Different-Phenotype (%) [8]: 10% and 0% | Population Normal (%) [8]: 62% and 72% | Population Tubulin-Different-Phenotype (%) [8]: 0% | Total Cell Count [8]: 103 and 151

CC(C)Oc1ccccc1C(=O)Nc1ccccc1C(=O)Nc1cccc(S(=O)(=O)C(F)(F)F)c1
Population Apoptotic (%) [1]: 75% | Population Fragmented Nuclei (%) [1]: 23% | Population Healthy Nuclei (%) [1]: 49% | Population Hoechst High Intensity Objects (%) [1]: 14% | Population Membrane Permeable-Phenotype (%) [1]: 16% | Population Mitochondria Different-Phenotype (%) [1]: 22% | Population Mitotic Cells (%) [1]: 25% | Population Normal (%) [1]: 85% | Population Pyknosed Nuclei (%) [1]: 26% | Population Tubulin-Different-Phenotype (%) [1]: 62% | Total Cell Count [1]: 158 | Population Apoptotic (%) [2]: 33% | Population Fragmented Nuclei (%) [2]: 20% | Population Healthy Nuclei (%) [2]: 74% | Population Hoechst High Intensity Objects (%) [2]: 5% | Population Membrane Permeable-Phenotype (%) [2]: 10% | Population Mitochondria Different-Phenotype (%) [2]: 45% | Population Mitotic Cells (%) [2]: 66% | Population Normal (%) [2]: 94% | Population Pyknosed Nuclei (%) [2]: 6% | Population Tubulin-Different-Phenotype (%) [2]: 37% | Total Cell Count [2]: 62 | Population Apoptotic (%) [3]: 61% | Population Fragmented Nuclei (%) [3]: 39% | Population Healthy Nuclei (%) [3]: 34% | Population Hoechst High Intensity Objects (%) [3]: 11% | Population Membrane Permeable-Phenotype (%) [3]: 35% | Population Mitochondria Different-Phenotype (%) [3]: 47% | Population Mitotic Cells (%) [3]: 38% | Population Normal (%) [3]: 88% | Population Pyknosed Nuclei (%) [3]: 25% | Population Tubulin-Different-Phenotype (%) [3]: 23% | Total Cell Count [3]: 137 | Population Apoptotic (%) [4]: 90% | Population Fragmented Nuclei (%) [4]: 17% | Population Healthy Nuclei (%) [4]: 71% | Population Hoechst High Intensity Objects (%) [4]: 4% | Population Membrane Permeable-Phenotype (%) [4]: 97% | Population Mitochondria Different-Phenotype (%) [4]: 92% | Population Mitotic Cells (%) [4]: 10% | Population Normal (%) [4]: 96% | Population Pyknosed Nuclei (%) [4]: 10% | Population Tubulin-Different-Phenotype (%) [4]: 100% | Total Cell Count [4]: 53 | Population Apoptotic (%) [5]: 61% | Population Fragmented Nuclei (%) [5]: 25% | Population Healthy Nuclei (%) [5]: 51% | Population Hoechst High Intensity Objects (%) [5]: 11% | Population Membrane Permeable-Phenotype (%) [5]: 10% | Population Mitochondria Different-Phenotype (%) [5]: 22% | Population Mitotic Cells (%) [5]: 38% | Population Normal (%) [5]: 88% | Population Pyknosed Nuclei (%) [5]: 22% | Population Tubulin-Different-Phenotype (%) [5]: 65% | Total Cell Count [5]: 168 | Population Apoptotic (%) [6]: 33% | Population Fragmented Nuclei (%) [6]: 21% | Population Healthy Nuclei (%) [6]: 66% | Population Hoechst High Intensity Objects (%) [6]: 7% | Population Membrane Permeable-Phenotype (%) [6]: 11% | Population Mitochondria Different-Phenotype (%) [6]: 58% | Population Mitotic Cells (%) [6]: 66% | Population Normal (%) [6]: 92% | Population Pyknosed Nuclei (%) [6]: 11% | Population Tubulin-Different-Phenotype (%) [6]: 35% | Total Cell Count [6]: 57 | Population Apoptotic (%) [7]: 79% | Population Fragmented Nuclei (%) [7]: 40% | Population Healthy Nuclei (%) [7]: 37% | Population Hoechst High Intensity Objects (%) [7]: 12% | Population Membrane Permeable-Phenotype (%) [7]: 21% | Population Mitochondria Different-Phenotype (%) [7]: 71% | Population Mitotic Cells (%) [7]: 20% | Population Normal (%) [7]: 87% | Population Pyknosed Nuclei (%) [7]: 21% | Population Tubulin-Different-Phenotype (%) [7]: 23% | Total Cell Count [7]: 127 | Population Apoptotic (%) [8]: 100% | Population Fragmented Nuclei (%) [8]: 17% | Population Healthy Nuclei (%) [8]: 56% | Population Hoechst High Intensity Objects (%) [8]: 11% | Population Membrane Permeable-Phenotype (%) [8]: 91% | Population Mitochondria Different-Phenotype (%) [8]: 94% | Population Mitotic Cells (%) [8]: 0% | Population Normal (%) [8]: 88% | Population Pyknosed Nuclei (%) [8]: 27% | Population Tubulin-Different-Phenotype (%) [8]: 98% | Total Cell Count [8]: 55 | Population Apoptotic (%) [9]: 70% | Population Fragmented Nuclei (%) [9]: 30% | Population Healthy Nuclei (%) [9]: 57% | Population Hoechst High Intensity Objects (%) [9]: 14% | Population Membrane Permeable-Phenotype (%) [9]: 14% | Population Mitochondria Different-Phenotype (%) [9]: 13% | Population Mitotic Cells (%) [9]: 29% | Population Normal (%) [9]: 85% | Population Pyknosed Nuclei (%) [9]: 12% | Population Tubulin-Different-Phenotype (%) [9]: 49% | Total Cell Count [9]: 163 | Population Apoptotic (%) [10]: 60% | Population Fragmented Nuclei (%) [10]: 29% | Population Healthy Nuclei (%) [10]: 67% | Population Hoechst High Intensity Objects (%) [10]: 7% | Population Membrane Permeable-Phenotype (%) [10]: 4% | Population Mitochondria Different-Phenotype (%) [10]: 1% | Population Mitotic Cells (%) [10]: 40% | Population Normal (%) [10]: 92% | Population Pyknosed Nuclei (%) [10]: 3% | Population Tubulin-Different-Phenotype (%) [10]: 55% | Total Cell Count [10]: 154 | Population Apoptotic (%) [11]: 78% | Population Fragmented Nuclei (%) [11]: 69% | Population Healthy Nuclei (%) [11]: 24% | Population Hoechst High Intensity Objects (%) [11]: 10% | Population Membrane Permeable-Phenotype (%) [11]: 14% | Population Mitochondria Different-Phenotype (%) [11]: 46% | Population Mitotic Cells (%) [11]: 21% | Population Normal (%) [11]: 89% | Population Pyknosed Nuclei (%) [11]: 6% | Population Tubulin-Different-Phenotype (%) [11]: 48% | Total Cell Count [11]: 232 | Population Apoptotic (%) [12]: 50% | Population Fragmented Nuclei (%) [12]: 66% | Population Healthy Nuclei (%) [12]: 29% | Population Hoechst High Intensity Objects (%) [12]: 9% | Population Membrane Permeable-Phenotype (%) [12]: 21% | Population Mitochondria Different-Phenotype (%) [12]: 65% | Population Mitotic Cells (%) [12]: 50% | Population Normal (%) [12]: 90% | Population Pyknosed Nuclei (%) [12]: 3% | Population Tubulin-Different-Phenotype (%) [12]: 55% | Total Cell Count [12]: 175
